# Results reported in ChEMBL document CHEMBL1130280, “2-(1-Naphthyloxy)ethylamines with enhanced affinity for human 5-HT1D beta (h5-HT1B) serotonin receptors” (J Med Chem, 1997).
# pKi: −log10 of the molar value.
# What was measured:
# [1] = target: 5-hydroxytryptamine receptor 1B (Homo sapiens, UniProt P28222); test: Agonist activity to the human recombinant 5-hydroxytryptamine 1B receptor; type: functional
# Method in brief: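 CHO Pro 5 cells stably transfected with human recombinant 5-HT1Dβ receptors. Compound was added to the culture medium for 30 min at 37 °C. The reaction was stopped with cold ethanolic 5 mM EDTA (2:1 v/v), and extracted cAMP was quantified by enzyme immunoassay, with serotonin as the reference agonist.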
# [2] = target: T1, 5-hydroxytryptamine receptor 1D (Homo sapiens, UniProt P28221); test: Compound was tested for its binding affinity against human recombinant 5-hydroxytryptamine 1D receptor alpha for comparison purpose.
# [3] = target: T1, 5-hydroxytryptamine receptor 1D; test: Compound was tested for its agonist activity against human recombinant 5-hydroxytryptamine 1D receptor alpha for comparison purpose.; type: functional
# [4] = target: T1, 5-hydroxytryptamine receptor 1D; test: Compound was tested for its agonist activity against human 5-hydroxytryptamine 1D receptor alpha for comparison purpose.; type: functional
# T1 sequence (P28221 whole entry): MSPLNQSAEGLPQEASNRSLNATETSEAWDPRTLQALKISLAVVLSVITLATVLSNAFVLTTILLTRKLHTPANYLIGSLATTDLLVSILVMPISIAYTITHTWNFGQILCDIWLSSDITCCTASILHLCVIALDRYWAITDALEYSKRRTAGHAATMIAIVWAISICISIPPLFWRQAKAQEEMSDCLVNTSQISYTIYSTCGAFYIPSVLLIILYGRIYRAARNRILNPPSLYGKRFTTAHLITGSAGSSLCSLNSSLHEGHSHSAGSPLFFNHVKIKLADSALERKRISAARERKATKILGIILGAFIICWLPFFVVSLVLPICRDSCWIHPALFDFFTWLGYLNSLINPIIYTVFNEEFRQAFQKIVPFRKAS
# Chain of 5-hydroxytryptamine receptor 1B (P28222 whole entry): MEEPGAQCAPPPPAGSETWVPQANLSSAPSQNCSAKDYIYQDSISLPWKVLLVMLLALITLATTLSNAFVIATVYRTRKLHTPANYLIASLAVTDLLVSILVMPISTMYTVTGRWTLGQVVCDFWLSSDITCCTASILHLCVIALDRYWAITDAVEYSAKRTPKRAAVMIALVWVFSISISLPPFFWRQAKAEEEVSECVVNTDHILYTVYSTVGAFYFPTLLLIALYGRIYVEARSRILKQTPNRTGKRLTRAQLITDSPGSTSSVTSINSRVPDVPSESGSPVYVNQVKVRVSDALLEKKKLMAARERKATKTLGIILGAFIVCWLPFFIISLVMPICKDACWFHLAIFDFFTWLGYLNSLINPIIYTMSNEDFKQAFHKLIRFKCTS
Compound,pKi [1],other results
CCNCCOc1cccc2ccccc12,7.18,–
NCCOc1cccc2ccccc12,7.00,–
CC(C)NCCCOc1cccc2[nH]ccc12,< 5.00,–
CC(C)NCCOc1cccc2ccccc12,6.92,–
CNCCOc1ccccc1,5.22,pKi [2]: 5.74
CN(C)CCOc1cccc2ccccc12,7.03,–
"CC(C)NCC(O)COc1cccc2[nH]ccc12 (single isomer, unassigned; (-)) [PINDOLOL]",5.59,–
OCCNCCOc1cccc2ccccc12,6.97,pKi [3]: 7.17
CNCCOc1cccc2ccccc12,7.59,pKi [4]: 7.47
NCCCOc1cccc2ccccc12,6.54,–
CN(C)CCCOc1ccccc1,< 5.00,–
CCCN(C)CCOc1cccc2ccccc12,6.12,pKi [2]: 6.99
CCCCN(CCCC)CCOc1cccc2ccccc12,5.57,–
CCCNCCOc1cccc2ccccc12,6.70,–
CCCN(C)CCOc1ccccc1C1CCCC1,6.37,pKi [2]: 7.09
CC(C)NCCOc1cccc2[nH]ccc12,5.95,–
CN(C)CCCCOc1cccc2ccccc12,6.33,–
CC(C)NCC(O)COc1cccc2[nH]ccc12 (racemic) [PINDOLOL],< 5.00,–
CN(C)CCCOc1cccc2ccccc12,6.59,–
CCCN(C)CCCOc1ccccc1C1CCCC1,5.92,pKi [2]: 6.84
CCCCN(CC)CCOc1cccc2ccccc12,5.91,pKi [2]: 6.95
CNCCCOc1ccccc1,5.46,–
CN(C)CCCNc1ccccc1,< 5.00,–
CN(CCOc1cccc2ccccc12)Cc1ccccc1,6.59,pKi [2]: 6.23
CNCCOc1cccc(C)c1C,6.50,–
CC(C)NCCCOc1cccc2ccccc12,5.12,–
